# FLuc inh counter: inhibits firefly luciferase, flagging false hits in luciferase inhibition screens; P08659; ATPLite firefly luciferase biochemical luminescence, 10 min; inhibition, % at 10 µM; 200,000 compounds, 1.5% hits; AID 1006;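 active = inhibition above about 50% when tested at 10 µM, limit read from the data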
# Target sequence (P08659 whole entry, looked up): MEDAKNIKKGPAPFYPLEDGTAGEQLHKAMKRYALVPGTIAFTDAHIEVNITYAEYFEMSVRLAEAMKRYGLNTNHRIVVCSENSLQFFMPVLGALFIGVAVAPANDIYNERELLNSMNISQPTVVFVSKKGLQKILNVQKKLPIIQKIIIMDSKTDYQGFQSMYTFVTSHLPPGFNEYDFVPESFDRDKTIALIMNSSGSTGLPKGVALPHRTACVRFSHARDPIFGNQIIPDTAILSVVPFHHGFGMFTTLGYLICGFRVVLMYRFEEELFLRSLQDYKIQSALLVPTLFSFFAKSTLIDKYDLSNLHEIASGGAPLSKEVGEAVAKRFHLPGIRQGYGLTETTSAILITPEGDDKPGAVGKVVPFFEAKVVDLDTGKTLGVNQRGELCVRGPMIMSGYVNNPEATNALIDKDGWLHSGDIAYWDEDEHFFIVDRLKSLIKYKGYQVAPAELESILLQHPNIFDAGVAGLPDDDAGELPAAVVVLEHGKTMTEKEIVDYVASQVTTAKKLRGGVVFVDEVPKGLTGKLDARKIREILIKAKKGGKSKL
# HSP90 refold inh: inhibitors of HSP90 luciferase refolding in rabbit reticulocyte lysate; inhibition, % at 5.6 µM; luciferase refolding luminescence, 3 h; 290,000 compounds, 0.91% hits;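 active = inhibition above the screen-wide mean plus 3 SD, computed separately per campaign, cut at about 16% in these data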;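 note: 0% = DMSO wells and 100% = 60 µM geldanamycin wells; inhibitors lower the luminescence because luciferase stays unfolded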
# STAT3 inh: reduces IL-6 driven STAT3 reporter signal | U3A cells, IL-6 STAT3-luciferase reporter, luminescence; host cell line lacks STAT1 | inhibition, % at 5.5 µM | 190,000 compounds, 0.89% hits | AID 862;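 active = inhibition above the mean inhibition across all screened compounds plus 3 SD, cut at about 44% in these data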;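 note: 0% = DMSO only wells and 100% = 100 µM nifuroxazide control wells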
# PPC-1+TRAIL kill: kills PPC-1 cancer cells in the presence of TRAIL; PPC-1 cells + TRAIL, ATPLite viability luminescence; cell killing (% activity), % at 4 µM or 5 µM; 220,000 compounds, 0.41% hits;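 active = cell killing above 50% in the first pass at 4 µM, then a duplicate retest at 5 µM averaging 50% or more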;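 note: plate controls were cells with TRAIL plus DMSO for no effect and medium-only wells lacking cells for full effect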
# TRAIL sens C8: sensitizes caspase-8 expressing cells to TRAIL; inhibition (viability loss, TRAIL sensitization), % at 10 µM; NB7+C8 cells + TRAIL, ATPlite viability luminescence; 360,000 compounds, 1% hits;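 active = compounds causing at least 50% loss of cell viability in the single-dose screen, relative to plate controls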
# FLuc stim CS: firefly luciferase counter-screen for stimulation assays; P08659; ATPlite luciferase biochemical, luminescence, 10 min; 0 = ATP-free wells, 1 = DMSO control; activation factor at 10 µM; 200,000 tested, under 10 active; AID 1027;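 active = luciferase activation factor, scaled between plate controls, of at least 2 with compound at 10 µM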
#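 Assay system: Luciferase/luciferin detection reagent, cell-free biochemical luciferase assay / Read-out: luciferase activation / Benchmarks: No-ATP low control, compound-free enzyme-plus-ATP high control / Medium: PBS buffer for ATP / Detection: luminescence measurement of luciferase light output / Schedule: 10 min at ambient temperature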
# * marks the source's active call; other numbers are inactive results; . = no result shown; ! = repeats disagree. Shown are actives, neighbours in structure and some others; about 2.2% of the full set was active somewhere.
SMILES,FLuc inh counter,HSP90 refold inh,STAT3 inh,PPC-1+TRAIL kill,TRAIL sens C8,FLuc stim CS
C/C(=N\NC(=O)c1nn(C)c(C)c1Br)c1cccc(NC(=O)c2ccc(F)cc2)c1,69.2*,13.7,7.0,36.2,52.9*,0.3
CSc1nnc(NC(=O)c2ccc(S(=O)(=O)N(C)C)cc2)s1,60.5*,4.4,8.0,20.7,39.5,0.4
N#CCCN(C(=O)CSc1ncccn1)c1ccc2c(c1)OCCO2,.,.,.,.,6.6,.
CCc1nc2ccc(C(=O)Nc3cccc(OCC(=O)N(C)C)c3)cn2c1N(CC)CCOC,.,.,.,.,-8.2,.
Cc1cccc(C)c1OCC(=O)N(Cc1ccc(N(C)C)cc1)C1CCS(=O)(=O)C1 (configuration not stated),.,-3.3,.,-0.2,12.1,.
O=C(NCc1cccnc1)c1cc(C2CCCN(S(=O)(=O)c3ccccc3)C2)on1 (configuration not stated),.,.,.,.,11.2,.
CC(=O)Nc1ccc(S(=O)(=O)Oc2cccc(N3C(=O)C4CC=CCC4C3=O)c2)cc1 (configuration not stated),-2.1,3.1,10.0,16.3,-2.1,1
COc1ccc(-n2nc3ccc(N)cc3n2)cc1,.,.,.,.,17.1,.
O=C(N/N=C/c1ccc2c(c1)OCO2)C(=O)Nc1ccccc1Cl,.,-4.1,.,.,26.9,.
COc1ccccc1C(=O)NCCC(=O)NCCCSc1ccccc1,.,.,.,.,3.7,.
CCSc1nc(-c2ccc(OC)cc2)cc(-c2ccccc2)c1C#N,-4.0,2.9,13.0,5.6,0.0,1
COc1ccc(C2(C(=O)c3ccccc3)C(=O)c3ccccc3C2=O)cc1,.,-3.6,.,25.6,55.5*,.
O=C(CCl)Nc1ccccc1Sc1ccc(Cl)cc1,-6.2,4.8,7.0,-6.9,94.7*,1.1
CCCC[n+]1ccn(C2=C([O-])c3ccccc3C(=O)/C2=N\S(=O)(=O)c2ccc(Br)cc2)c1,1.5,1.2,-4.2,24.8,55.9*,1
CC1=C(C)C(=O)C(CCCCC#CCCCC#CCO)=C(C)C1=O,-4.6,5.1,-6.7,21.3,-1.8,1
CC(C)CN(CCCNC(=O)CN1C(=O)COc2ccc(S(=O)(=O)N3CCCCCC3)cc21)CC(C)C,.,-0.1,.,.,-9.1,.
O=C(OCCN1CCCCC1)c1cccc(Cl)c1,.,6.2,.,.,3.8,.
O=C(Nc1ccccc1Cl)c1ccc(Cl)cc1Cl,7.2,2.5,20.7,26.5,0.0,0.9
COc1cccc(NC(=O)c2ccccc2)c1,.,.,.,.,13.2,.
C/C(=N\NC(=O)c1ccccc1O)c1ccc(Br)s1,78.7*,0.6,4.0,41.1,54.4*,0.2
Cc1cc(NC(=O)c2ccc(S(=O)(=O)N3CCCC3)cc2)nc2c1c(=O)oc1ccccc12,-3.6,0.5,-0.1,19.9,55.4*,1
CCN1CCN(Cc2ccc(NC(=O)c3ccc(C)c(NC(=O)c4c[nH]c5cc(C(F)(F)F)ccc5c4=O)c3)cc2C(F)(F)F)CC1,.,.,.,26.9,94.8*,.
O=C(CCl)N(C/C=C/c1ccccc1)c1ccc2c(c1)OCCO2,10.3,2.9,26.1,14.3,91.6*,0.9
C#Cc1cccc(Nc2nc(NCCOC)nc3ccsc23)c1,.,.,.,.,8.0,.
CCN1CCN(Cc2ccc(NC(=O)c3cc(NC(=O)c4cc5cccc(OC)c5o4)cc(OC)c3)cc2C(F)(F)F)CC1,.,.,.,14.2,94.8*,.
SMILES,FLuc inh counter,HSP90 refold inh,STAT3 inh,PPC-1+TRAIL kill,TRAIL sens C8,FLuc stim CS
COc1ccc(/C=C/C(=O)Nc2ccccc2C(F)(F)F)cc1OC,-6.1,-2.7,17.9,7.3,10.1,1.1
CC(C)CN1CCN(Cc2ccc(Oc3ncccn3)cc2)CC1CCO (configuration not stated),.,16.3*,.,9.2,-25.2,.
Cc1cc(C)cc(OCC(=O)Nc2ccncc2)c1,.,-1.7,.,.,5.4,.
Cc1nc2sc3c(=O)[nH]nnc3c2c(C)c1Br,.,-2.9,.,.,8.8,.
COc1ccc(OCC(=O)Nc2nc3ccccc3[nH]2)cc1,67.8*,1.3,5.1,36.1,38.7,0.3
COC(=O)c1cccc(NS(=O)(=O)c2cccs2)c1C,-8.4,-2.8,3.6,21.7,-6.1,1.1
O=c1c2ccccc2sc2ccc(C#CC3(O)CCCCC3)cc12,.,.,.,.,93.1*,.
COCCOCCn1c(/C=C/c2ccccc2)nc2ccccc21,83.5*,0.6,30.9,47.8,52.5*,0.2
COc1ccccc1S(=O)(=O)N(C)C[C@H]1OCc2cnnn2CCCC(=O)N([C@H](C)CO)C[C@H]1C,.,.,.,.,15.5,.
CC(=O)NC(=S)Nc1ccc(-c2nc3ccc(C)cc3s2)cc1,13.9,-0.3,0.8,0.0,17.9,0.9
COC(=O)c1ccccc1NC1=C/C(=N\S(=O)(=O)c2cccs2)c2ccccc2C1=O,10.2,4.1,-36.1,4.1,80.4*,0.9
Nc1ccc(C(=O)NN2C(=O)[C@H](Cl)C2c2ccc(Cl)cc2)cc1 (some centres not stated),.,.,.,.,94.5*,.
CC(C)C(=O)Nc1ccc2oc(-c3cc(F)c(F)cc3Cl)nc2c1,-1.9,-3.9,12.8,-3.4,14.5,1
O=C(N/N=C/c1cn(-c2ccccc2)nc1-c1cc2ccccc2o1)c1ccncc1,25.5,-2.4,-20.6,12.1,44.9,0.7
N#CC1(NC(=O)Cn2ncc(Cl)c(Cl)c2=O)CCCCC1,.,.,.,.,92.8*,.
Cc1ccc(-c2csc(NC(=O)/C=C/c3ccco3)c2C(=O)O)cc1,64.2*,-1.5,10.9,30.8,32.6,0.4
Cc1cc(/C=C\c2ccccc2)nc2ccccc12,67.6*,2.8,-32.4,31.6,46.7,0.3
Clc1ccc(-c2nnc(-c3ccc(Br)o3)o2)c(Cl)c1,29.1,-1.2,18.6,19.7,28.0,0.7
Nc1ccc(-c2nc3ccccc3s2)cn1,.,-4.4,.,.,23.8,.
O=C(CN1C(=O)COc2ccccc21)N1CCOCC1,.,-2.3,.,.,-8.4,.
COc1ccc(-c2cn3c(C)c(C(=O)N4CCc5ccccc5C4)sc3n2)cc1,.,19.0*,.,.,-23.0,.
Nc1ccc(/C=C/C(=O)c2cccs2)cc1,76.9*,-3.5,3.7,21.3,-0.8,0.2
O=C(c1ccco1)N1CCc2ccccc21,13.5,-2.1,19.9,-7.9,-0.7,0.9
Cc1ccc(/C=C(\C#N)C(=O)Nc2ccccn2)o1,67.5*,-4.7,1.6,5.0,29.6,0.3
CC1CCN(C2(O)C(=O)Nc3ccc(Br)cc32)CC1 (configuration not stated),-1.8,3.1,31.1,18.0,-10.5,1
CN(C)CCCN(C(=O)c1ccc(S(=O)(=O)N(C)C2CCCCC2)cc1)c1nc2ccc(F)cc2s1,.,1.4,.,.,23.4,.
Cc1cccc(C(=O)Nc2ccc(C(=O)Nc3ccc(O)cc3)cc2)c1,.,-3.5,.,.,68.0*,.
Cc1ccc2nc(Cl)c(C3CC(c4cccs4)=NN3S(C)(=O)=O)cc2c1 (configuration not stated),6.5,4.7,10.0,-3.2,-9.6,0.9

# Screening results deposited in PubChem by several laboratories.
